Read-outs that look alike come from different tables or passages of the source.
What was measured:
[1] = test system: P. falciparum D10 (CQ-S) strain; assay: Antiplasmodial activity against D10 strain; format: cell-based, Plasmodium falciparum; conditions: read-out: D10 IC50
[2] = test system: P. falciparum W2 (CQ-R) strain; assay: Antiplasmodial activity against W2 strain; format: cell-based, Plasmodium falciparum; conditions: read-out: W2 IC50
P. berghei liver stages = assay: P. berghei liver-stage analysis in mouse primary hepatocytes; format: cell-based, Plasmodium berghei
Outline: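 Mouse primary hepatocytes were infected with 20'000 mCherry-expressing P. berghei ANKA sporozoites. From 2 h post-infection, cells received a range of test compound concentrations or a matching DMSO control, with medium and drug renewed at 24 h. At 48 h, parasite number and size in unfixed cells were measured by automated microscopy (n = 4, SD). Groups were compared by one-way ANOVA with Dunnett's test.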

[3] = test system: Langendorff-isolated rat hearts; assay: Cardiac mechanical function and ECG in Langendorff-isolated rat hearts; conditions: for Effect on left ventricular pressure (LVP): concentration-effect relationship; for Effect on coronary perfusion pressure (CPP): data not shown
Outline: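 Rats heparinised (5000 U/kg) with xylazine (4 mg/kg), decapitated. Hearts perfused retrogradely via aorta at 10 mL/min with Krebs-Henseleit (95% O2-5% CO2, pH 7.4, 37 °C), equilibrated ≥20 min before drug. LVP by intraventricular latex balloon (end-diastolic 10 mmHg), systolic minus diastolic. CPP by inflow-line transducer. Surface ECG at 1 kHz: RR, HR, PQ, QRS, QT, Bazett-corrected QTc.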

Cav1.2 channels = Cav1.2 channels (Rattus norvegicus, UniProt P22002); assay: Whole-cell patch-clamp of IBa1.2 in single rat tail artery myocytes; format: cell-based; conditions: 30 μM
Outline: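 Rat tail artery myocytes were isolated enzymatically (collagenase, 37 °C, 40–45 min), kept at 4 °C and used within two days. Whole-cell patch-clamp was run at 20–22 °C. The external solution held 5 mM Ba2+ and 30 mM TEA; the pipette solution was Cs+-based (pCa 8.4, pH 7.4). IBa was evoked by 250-ms pulses to 0 mV from −50 mV at 0.067 Hz, with recording once current had stabilised.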

[4] = test system: P. falciparum 3D7elo1-pfs16-CBG99 late-stage gametocytes; assay: Gametocytocidal luciferase-based assay, 3D7elo1-pfs16-CBG99; format: cell-based, Plasmodium falciparum; conditions: 72 h, read-out: GCT: 3D7elo1-pfs16-CBG99 IC50
[5] = test system: P. falciparum NF54-HGL gametocytes; assay: NF54-HGL gametocyte luciferase assay; format: cell-based, Plasmodium falciparum; conditions: read-out: GCT: NF54-HGL IC50
Outline: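 Gametocytes came from a flask inoculated with 1% asexual parasites at 5% haematocrit in RPMI1640 with 10% human serum. Asexual stages were cleared with 50 mM NAG on days 4–9. Mostly stage IV cells were Percoll-purified on day 11 and plated at 5000 per well (final DMSO 0.1%). After 72 h at 37 °C, 3% O2, 4% CO2, viability was read as ONE-Glo luminescence.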

[6] = test system: late stages Plasmodium gametocytes; conditions: read-out: in vitro IC50 against late stages Plasmodium gametocytes; different published assays; cited from earlier work
PfPMT = target: T1, PfPMT (Plasmodium falciparum, UniProt Q8IDQ9); assay: PfPMT radiochemical methyltransferase assay; format: biochemical; conditions: 100 μM
T1 sequence (Q8IDQ9 1-266): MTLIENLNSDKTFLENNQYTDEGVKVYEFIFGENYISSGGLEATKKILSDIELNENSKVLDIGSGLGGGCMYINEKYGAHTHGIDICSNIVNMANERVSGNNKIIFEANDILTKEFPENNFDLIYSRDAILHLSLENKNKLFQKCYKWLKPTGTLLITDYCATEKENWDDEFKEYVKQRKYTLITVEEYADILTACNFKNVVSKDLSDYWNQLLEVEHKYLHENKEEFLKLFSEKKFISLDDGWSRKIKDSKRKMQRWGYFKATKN
Outline: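 Recombinant PfPMT was expressed in and purified from E. coli. Activity was measured radiochemically with 2 µg enzyme in 0.1 M Hepes-KOH pH 8.0, 2 mM Na2EDTA, 10% glycerol and 5% DMSO. The reaction contained 30 µM SAM (including 100 nCi [methyl-14C]SAM) and 55 µM phosphoethanolamine. Inhibitors were screened at 100 µM; values are mean ± SD, n = 3.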

[7] = test system: P. falciparum strain NF54 asexual blood stage parasites; assay: NF54 asexual blood stage Sybrgreen DNA replication assay; format: cell-based, Plasmodium falciparum; conditions: read-out: NF54 IC50, CQ-S strain, 72 h
Outline: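 Asexual NF54 parasites were seeded at 0.83% parasitaemia and 1.5% haematocrit in RPMI1640 with 10% human serum. Serial dilutions were made from DMSO stocks in medium (final DMSO 0.1%). Plates were incubated 72 h at 37 °C under 3% O2 and 4% CO2. Growth was read as SYBR Green fluorescence.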

[8] = test system: P. falciparum asexual and sexual stages; conditions: read-out: IC50 against P. falciparum asexual and sexual stages; cited from earlier work
[9] = test system: male and female NF54 gametes; conditions: cited from earlier work

Sequence of Cav1.2 channels (P22002 whole entry): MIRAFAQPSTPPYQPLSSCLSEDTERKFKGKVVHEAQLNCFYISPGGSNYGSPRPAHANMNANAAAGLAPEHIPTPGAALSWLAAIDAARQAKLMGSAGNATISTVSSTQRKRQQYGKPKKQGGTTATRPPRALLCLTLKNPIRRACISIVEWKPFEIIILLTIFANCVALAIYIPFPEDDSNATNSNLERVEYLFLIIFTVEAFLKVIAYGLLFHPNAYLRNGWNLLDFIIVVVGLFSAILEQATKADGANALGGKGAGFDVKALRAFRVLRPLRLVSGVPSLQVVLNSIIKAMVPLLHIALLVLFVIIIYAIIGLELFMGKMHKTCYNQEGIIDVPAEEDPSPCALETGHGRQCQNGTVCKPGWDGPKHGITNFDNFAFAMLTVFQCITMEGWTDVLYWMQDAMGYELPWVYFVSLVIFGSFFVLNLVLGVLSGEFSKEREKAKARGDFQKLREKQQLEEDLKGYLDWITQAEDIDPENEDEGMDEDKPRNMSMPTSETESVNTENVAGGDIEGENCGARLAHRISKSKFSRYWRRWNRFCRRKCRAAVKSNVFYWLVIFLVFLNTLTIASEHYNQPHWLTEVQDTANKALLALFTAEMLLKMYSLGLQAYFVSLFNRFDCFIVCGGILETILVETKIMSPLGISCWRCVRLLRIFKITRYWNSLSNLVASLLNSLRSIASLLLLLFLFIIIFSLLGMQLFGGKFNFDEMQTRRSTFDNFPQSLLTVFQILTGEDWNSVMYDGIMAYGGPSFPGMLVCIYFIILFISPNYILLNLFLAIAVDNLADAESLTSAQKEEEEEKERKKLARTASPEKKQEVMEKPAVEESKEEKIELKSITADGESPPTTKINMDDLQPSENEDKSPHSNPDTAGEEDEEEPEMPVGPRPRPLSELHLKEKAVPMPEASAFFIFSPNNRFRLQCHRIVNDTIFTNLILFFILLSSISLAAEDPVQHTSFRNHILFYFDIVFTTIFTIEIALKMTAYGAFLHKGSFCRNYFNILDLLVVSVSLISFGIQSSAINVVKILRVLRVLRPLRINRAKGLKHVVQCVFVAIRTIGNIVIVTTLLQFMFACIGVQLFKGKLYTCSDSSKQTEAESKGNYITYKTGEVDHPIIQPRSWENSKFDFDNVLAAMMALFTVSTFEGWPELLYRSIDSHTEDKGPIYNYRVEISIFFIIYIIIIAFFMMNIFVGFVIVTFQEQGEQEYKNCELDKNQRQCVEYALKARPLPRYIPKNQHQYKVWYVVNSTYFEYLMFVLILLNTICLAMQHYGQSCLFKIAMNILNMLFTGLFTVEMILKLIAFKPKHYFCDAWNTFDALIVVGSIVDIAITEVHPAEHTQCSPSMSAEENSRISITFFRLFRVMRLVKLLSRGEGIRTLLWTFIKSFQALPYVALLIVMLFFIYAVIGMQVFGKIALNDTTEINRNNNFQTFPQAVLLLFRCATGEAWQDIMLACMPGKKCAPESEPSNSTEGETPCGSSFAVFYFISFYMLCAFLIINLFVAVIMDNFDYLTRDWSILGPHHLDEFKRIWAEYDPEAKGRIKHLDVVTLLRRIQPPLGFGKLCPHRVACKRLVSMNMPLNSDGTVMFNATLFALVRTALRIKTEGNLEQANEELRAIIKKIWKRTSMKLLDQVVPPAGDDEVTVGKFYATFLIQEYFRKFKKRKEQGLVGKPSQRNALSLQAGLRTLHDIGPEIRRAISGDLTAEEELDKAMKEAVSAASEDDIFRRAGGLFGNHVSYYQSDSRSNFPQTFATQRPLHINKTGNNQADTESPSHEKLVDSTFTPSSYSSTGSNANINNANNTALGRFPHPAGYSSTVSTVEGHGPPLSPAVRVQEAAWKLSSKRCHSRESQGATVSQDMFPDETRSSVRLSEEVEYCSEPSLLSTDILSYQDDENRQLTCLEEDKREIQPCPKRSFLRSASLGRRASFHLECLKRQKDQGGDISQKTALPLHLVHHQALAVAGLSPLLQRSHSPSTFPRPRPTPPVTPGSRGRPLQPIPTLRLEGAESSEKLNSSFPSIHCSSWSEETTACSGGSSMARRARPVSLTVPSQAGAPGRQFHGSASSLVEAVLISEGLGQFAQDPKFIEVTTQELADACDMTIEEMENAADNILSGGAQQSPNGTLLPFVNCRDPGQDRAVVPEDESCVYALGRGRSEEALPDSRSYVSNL
Sequence of Cav1.2 channels (P54290 25-944 partner limits assumed): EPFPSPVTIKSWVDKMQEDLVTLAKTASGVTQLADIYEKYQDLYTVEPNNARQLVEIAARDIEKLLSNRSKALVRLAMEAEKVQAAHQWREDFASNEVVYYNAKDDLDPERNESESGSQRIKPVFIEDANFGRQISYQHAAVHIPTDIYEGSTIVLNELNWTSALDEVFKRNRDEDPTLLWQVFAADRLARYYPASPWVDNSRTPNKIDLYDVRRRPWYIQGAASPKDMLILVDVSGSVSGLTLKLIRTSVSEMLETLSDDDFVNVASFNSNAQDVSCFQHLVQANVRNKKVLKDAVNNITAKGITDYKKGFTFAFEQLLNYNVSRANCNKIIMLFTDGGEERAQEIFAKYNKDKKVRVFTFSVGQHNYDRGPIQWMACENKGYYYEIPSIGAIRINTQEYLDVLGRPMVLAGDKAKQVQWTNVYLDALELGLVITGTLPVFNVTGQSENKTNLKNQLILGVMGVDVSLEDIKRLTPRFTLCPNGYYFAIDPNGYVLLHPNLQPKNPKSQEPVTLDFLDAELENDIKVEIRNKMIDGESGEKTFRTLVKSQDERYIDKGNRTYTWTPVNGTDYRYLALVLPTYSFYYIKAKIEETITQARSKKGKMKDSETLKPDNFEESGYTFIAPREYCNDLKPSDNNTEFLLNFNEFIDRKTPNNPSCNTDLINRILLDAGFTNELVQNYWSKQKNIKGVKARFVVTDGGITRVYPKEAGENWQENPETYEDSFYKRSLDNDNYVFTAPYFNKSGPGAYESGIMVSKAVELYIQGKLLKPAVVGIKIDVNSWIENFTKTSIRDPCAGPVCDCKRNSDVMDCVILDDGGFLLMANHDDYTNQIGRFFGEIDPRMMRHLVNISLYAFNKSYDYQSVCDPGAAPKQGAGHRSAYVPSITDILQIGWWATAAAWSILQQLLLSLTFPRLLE
Sequence of Cav1.2 channels (P54290 945-1091 partner limits assumed): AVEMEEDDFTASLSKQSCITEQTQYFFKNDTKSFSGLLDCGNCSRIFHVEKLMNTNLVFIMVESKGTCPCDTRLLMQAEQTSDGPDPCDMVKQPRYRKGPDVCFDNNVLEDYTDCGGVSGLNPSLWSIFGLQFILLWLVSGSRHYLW
Sequence of Cav1.2 channels (P54287 whole entry partner): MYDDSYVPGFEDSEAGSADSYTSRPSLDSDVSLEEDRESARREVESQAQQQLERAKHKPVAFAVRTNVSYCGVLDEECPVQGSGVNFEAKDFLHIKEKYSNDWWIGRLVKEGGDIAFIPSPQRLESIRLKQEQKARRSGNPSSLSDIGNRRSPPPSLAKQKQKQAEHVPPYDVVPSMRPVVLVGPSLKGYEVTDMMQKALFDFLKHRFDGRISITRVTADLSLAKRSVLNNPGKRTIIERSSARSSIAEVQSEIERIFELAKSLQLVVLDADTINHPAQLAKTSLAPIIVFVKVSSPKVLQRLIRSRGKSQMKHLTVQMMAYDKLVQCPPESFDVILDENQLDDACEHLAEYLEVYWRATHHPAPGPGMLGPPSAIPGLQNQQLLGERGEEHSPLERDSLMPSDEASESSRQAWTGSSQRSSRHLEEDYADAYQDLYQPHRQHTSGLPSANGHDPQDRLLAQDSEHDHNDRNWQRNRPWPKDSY

With `CCN(CC)CCCC(C)Nc1ccnc2cc(Cl)ccc12` (stereo not shown) [Chloroquine, reference compound] as the compound, how does the IC50 ([1]; Plasmodium falciparum, D10, 72 h) read?
Its IC50 is 0.026 µM.

What about the IC50 ([2]; Plasmodium falciparum, W2, 72 h) of the same compound?
The IC50 was 0.31 µM.

Which Parasite sizes (P. berghei liver stages; 48 hpi, mouse primary hepatocytes, different concentrations) does the source give for `Clc1ccc(-c2ccc(CNCC3CCNCC3)o2)c(-c2ccccc2)c1` [Compound 25, 1-(5-(2-Phenyl-4-chlorophenyl)furan-2-yl)-N-(piperidin-4-ylmethyl)methanamine] here?
Its Parasite sizes is “Neither parasite numbers (Figure 2A) nor parasite sizes (Figure 2B) were significantly influenced”.

What about the “Parasite numbers per well” value (P. berghei liver stages; 48 h, mouse primary hepatocytes, different concentrations) of the same compound?
Its value is “no liver stage activity”.

And the Detached cell formation (P. berghei liver stages; detached cells at 65 hpi vs 48 h number)?
The Detached cell formation was “Neither concentration tested significantly inhibited detached cell formation”.

And the “Effect on left ventricular pressure (LVP)” value [3]?
The value was “reduced left ventricular pressure (LVP) in a concentration-dependent manner”.

What about the “Effect on coronary perfusion pressure (CPP)” value [3] of the same compound?
Its value is “leaving unaltered coronary perfusion pressure”.

What about the “Effect on IBa1.2 current” value (Cav1.2 channels) of the same compound?
The value was “blocked the current”.

What does the source list for `CC[C@H](C)[C@H](NC(=O)[C@H]([C@@H](C)CC)N(C)C(C)=O)C(=O)N[C@H](C(=O)N[C@@H](CC(C)C)C(=O)[C@@]1(C)CO1)[C@@H](C)O` [Epoxomycin, reference compound]?
IC50 ([4]; Plasmodium falciparum): 0.007 µM; IC50 ([5]; Plasmodium falciparum, NF54, 72 h): 0.0007 µM

With `CN(C)CCCNCc1ccc(-c2ccc(F)c(Cl)c2)o1` [Compound 2, N-[(5-(3-chloro-4-fluorophenyl)furan-2-yl)methyl]-N′,N′-dimethylpropane-1,3-diamine, reference compound] as the compound, how does the IC50 [6] read?
The IC50 was less than 1 µM.

With `N#Cc1ccc(-c2ccc(CNCC3CCNCC3)o2)cc1` [Compound 24, 1-(5-(4-Cyanophenyl)furan-2-yl)-N-(piperidin-4-3ylmethyl)methanamine] as the compound, how does the “Inhibitory activity against PfPMT” value (PfPMT) read?
Its value is “weak activity”.

Which IC50 ([1]; CQ-S strain, 72 h, pLDH) does the source give for “1-(5-Bromobenzothiophen-2-yl)-N-(piperidin-4-ylmethyl)methanamine [Compound 32]” here?
Its IC50 is 1 µM.

And the IC50 ([2]; CQ-R strain, 72 h, pLDH)?
Its IC50 is 1.5 µM.

And the IC50 ([4]; late-stage gametocytes (stage IV–V), luciferase)?
The IC50 was 1.4 µM.

And the IC50 [7]?
Its IC50 is 0.73 µM.

And the IC50 ([5]; gametocytes predominantly stage IV, 72 h, luminescence)?
Its IC50 is 0.053 µM.

Which results are given for `Clc1cc(Br)ccc1-c1ccc(CNCC2CCNCC2)o1` [Compound 1, 1-(5-(4-Bromo-2-chlorophenyl)furan-2-yl)-N-(piperidin-4-ylmethyl)methanamine]?
Sinus arrhythmia [3]: 3 out of 4; Effect on left ventricular pressure (LVP) [3]: reduced left ventricular pressure (LVP) in a concentration-dependent manner; Effect on coronary perfusion pressure (CPP) [3]: leaving unaltered coronary perfusion pressure; Inhibitory activity against PfPMT (PfPMT): weak activity; IC50 [8]: < 1 µM; IC50 [6]: < 1 µM; Activity on male and female NF54 gametes [9]: activity on both male and female NF54 gametes

Which “Inhibitory activity against PfPMT” value (PfPMT) does the source give for `C[N+](C)(CCCNCc1ccc(-c2ccc(Cl)cc2Br)o1)Cc1ccccc1.[Cl-]` [Compound 48, N-Benzyl-3-[(5-(4-chloro-2-bromophenyl)furan-2-yl-methyl)amino]-N,N-dimethylpropan-1-ammonium chloride] here?
Its value is “weak activity”.

Source: article PMC5902032 (European journal of medicinal chemistry, 2018)
